# No end group written: not given here.
# Experiments:
# [1] = biological target: T1, Human Gemin4 protein (Homo sapiens, UniProt P57678); experiment: MicroScale thermophoresis; format: binding
# T1 sequence (P57678 1-1058): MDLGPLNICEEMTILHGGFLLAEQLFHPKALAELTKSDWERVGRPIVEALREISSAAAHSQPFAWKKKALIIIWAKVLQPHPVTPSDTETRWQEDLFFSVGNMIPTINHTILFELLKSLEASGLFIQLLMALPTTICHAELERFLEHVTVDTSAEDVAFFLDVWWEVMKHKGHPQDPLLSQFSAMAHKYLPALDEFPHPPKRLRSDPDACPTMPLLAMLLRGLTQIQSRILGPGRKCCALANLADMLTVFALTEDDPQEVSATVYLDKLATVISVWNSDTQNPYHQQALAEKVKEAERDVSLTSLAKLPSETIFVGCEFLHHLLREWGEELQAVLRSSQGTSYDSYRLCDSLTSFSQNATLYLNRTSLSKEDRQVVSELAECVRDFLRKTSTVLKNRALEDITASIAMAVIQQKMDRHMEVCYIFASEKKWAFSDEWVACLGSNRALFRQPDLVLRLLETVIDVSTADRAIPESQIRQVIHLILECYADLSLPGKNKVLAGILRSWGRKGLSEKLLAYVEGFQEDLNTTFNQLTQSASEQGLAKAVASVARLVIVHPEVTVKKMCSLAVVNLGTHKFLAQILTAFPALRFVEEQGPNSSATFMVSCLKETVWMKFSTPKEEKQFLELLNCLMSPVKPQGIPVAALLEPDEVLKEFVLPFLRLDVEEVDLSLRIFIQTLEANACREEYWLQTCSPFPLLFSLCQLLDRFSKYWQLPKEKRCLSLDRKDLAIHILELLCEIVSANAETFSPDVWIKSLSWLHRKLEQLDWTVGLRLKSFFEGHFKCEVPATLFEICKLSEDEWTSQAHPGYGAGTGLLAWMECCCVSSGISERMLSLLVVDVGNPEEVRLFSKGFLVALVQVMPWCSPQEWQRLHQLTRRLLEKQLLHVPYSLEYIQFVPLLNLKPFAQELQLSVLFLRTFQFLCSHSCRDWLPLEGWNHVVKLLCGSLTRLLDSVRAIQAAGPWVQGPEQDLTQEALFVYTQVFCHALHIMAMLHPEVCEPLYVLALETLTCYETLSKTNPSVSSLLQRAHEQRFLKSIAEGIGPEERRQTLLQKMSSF
# Method in brief: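 Human Gemin4 expressed in HEK293 cells and labelled with Cy5 through cysteine sulfhydryl groups. Binding of the test peptide to the labelled protein was measured by microscale thermophoresis, and affinity was derived with the instrument's affinity analysis tool.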
# [2] = tested on: Gemin4; experiment: Co-IP, XLH-36/Gemin4; format: binding; settings: endogenous interaction, Fig. 5E
# [3] = tested on: Gemin4; experiment: yeast two-hybrid assay; format: binding; settings: DDO medium SD/Trp-/Leu-, TDO medium SD/Trp-/Leu-/HIS-
# [4] = tested on: Gemin4; experiment: Immunofluorescence co-staining XLH-36/Gemin4; format: cell-based; settings: MDA-MB-231 cells, confocal immunofluorescence
# Method in brief: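 Cells fixed 15 min at RT in β-galactosidase staining fixative, permeabilised with Triton X-100 for 15 min, blocked in 5% BSA for 30 min at RT. Primary antibody overnight at 4 °C, then secondary antibodies 2 h at RT in the dark. DAPI counterstain 10 min in the dark; imaged by fluorescence microscopy. PBS washes between steps.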
sequence,measurement,setting,value
MRQGPSTEVPGRAPRPRGPAASRADPSLRPEGGQDP [XLH-36],Kd,[1],4.76 µM
same,interaction with Gemin4,[2],only Gemin4 was confirmed to interact with XLH-36
same,direct interaction with Gemin4,[3],supported the direct interaction between XLH-36 and Gemin4
same,IF interaction with Gemin4,[4],XLH-36 indeed interacted with Gemin4
